We go through eight molecules from PMC9362842 (Bioconjugate chemistry, 2022).

Where two headings read alike, the source gives them in different places. Marks after values point to notes of the source that are not given here.

For data set [1], the target named is GPC3 (Homo sapiens, UniProt P51654). In words: Bio-layer interferometry. The note with it: BLI, immobilized GPC3 antigen, global fit. Type of data set: binding. A general note: Biolayer interferometry detects binding as a change in optical thickness at a sensor tip.
Data set [2] is classed as physicochemical. The note with it: pH 7.4, 25 °C, I = 0.1 M KCl; for pLa (−log [M]free): [M]total = 10^−6 M, [L]total = 10^−5 M. In a few lines:
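Protonation constants of the free chelator are first determined by pH potentiometric titration (25 °C, 0.1 M KCl ionic strength), then La³⁺ stability constants (log KLaL) by the same method, all in triplicate. The fifth and sixth protonation constants are not determined over the pH ranges used. Conditional constants and pLa at pH 7.4 are calculated from the protonation and stability constants.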

For data set [3] the following is noted: cited from earlier work.
For data set [4] the following is noted: cited from earlier work. This is another data set of the same source.
Data set [5] is described as follows: Hydrolytic stability of the -NCS group in pH 9.1 NaHCO3 buffer. Type of data set: physicochemical.
In data set [6] the test system is HepG2 (GPC3+) xenografts. Type of data set: in vivo, athymic nude mice. The conditions noted are these: 100 nCi.

Molecule “GC33-BZM: H2BZmacropa-NCS conjugate of the antibody GC33” showed a Kd in data set [1] of 0.19 nM.
`O=C(O)c1cccc(CN2CCOCCOCCN(Cc3cccc(C(=O)O)n3)CCOCCOCC2)n1` [H2macropa]: in data set [2], the “pLa (−log [M]free)” value amounted to 15.58 and the “log K´La (conditional stability constant)” value (from here on “log K´La”) is recorded as 14.63. In data set [3] (0.1 M KCl), the “log K1 (protonation constant)” value was 7.41(1)^c, the “log K2 (protonation constant)” value is reported as 6.85(1)^c, the “log K3 (protonation constant)” value was 3.32(1)^c and the “log K4 (protonation constant)” value is listed as 2.36(1)^c. The “log K5 (protonation constant)” value in data set [3] (0.1 M KCl) is on record as 1.69(1)^c. Moreover, the “log KLaHL” value in data set [4] (0.1 M KCl) was 2.28(3) ^ c.
With `O=C(O)c1cccc(CN2CCOCCOCCN(Cc3cc(N=C=S)cc(C(=O)O)n3)CCOCCOCC2)n1` [H2macropa-NCS], the “t1/2 of -NCS hydrolysis to the amine” value in data set [5] (buffer, pH 9.1) worked out at 1.25 h. Further, in data set [5] (pH 9.1 NaHCO3 buffer, room temperature), the “time to complete hydrolysis to the amine” value was “approximately 5 h”.
With “GC33: glypican-3 (GPC3)-targeting antibody codrituzumab”, the Kd in data set [1] worked out at 0.042 nM.
On to `O=C(O)CN1CCN(CC(=O)O)CCN(CC(=O)O)CCN(CC(=O)O)CC1` [H4DOTA, tetraazacyclododecane-1,4,7,10-tetraacetic acid], for which, in data set [2], the “pLa (−log [M]free)” value is 16.62 and the “log K´La” value is 15.67. In data set [3] (0.1 M KCl), the “log K1 (protonation constant)” value is reported as 11.14^d, the “log K2 (protonation constant)” value is 9.69^d, the “log K3 (protonation constant)” value is 4.84^d and the “log K4 (protonation constant)” value is on record as 3.95^d. Further, in data set [4] (0.1 M KCl), the “log KLaHL” value was 2.5(2) ^ d and the “log KLaL (La^3+ stability constant)” value is listed as 21.7(1) ^ d.
For the molecule “[^225Ac]Ac-GC33-BZM: ^225Ac-labeled GC33-BZM antibody radioconjugate”, in data set [6] (48 and 96 h), the “tumor uptake compared with ^225Ac[Ac]-GC33-M” value is “effectively indistinguishable”. The tumor uptake result in data set [6] (48 and 96 h post-injection) is on record as “clear, specific tumor uptake”.
In the case of `O=C(O)CN(CCN(CC(=O)O)CC(=O)O)CCN(CC(=O)O)CC(=O)O` [H5DTPA, diethylenetriamine pentaacetic acid], in data set [2], the “pLa (−log [M]free)” value is reported as 16.22 and the “log K´La” value is 15.27. In data set [3] (0.1 M), the “log K1 (protonation constant)” value was 10.45^e, the “log K2 (protonation constant)” value is 8.53^e, the “log K3 (protonation constant)” value is 4.28^e and the “log K4 (protonation constant)” value was 2.65^e. Also, the “log K5 (protonation constant)” value in data set [3] (0.1 M) is on record as 1.82^e. The “log KLaL (La^3+ stability constant)” value in data set [4] (0.1 M) is 19.48 ^ e.
As for `O=C(O)CN(CCN(CC(=O)O)CC(=O)O)CC(=O)O` [H4EDTA, ethylenediamine tetraacetic acid], in data set [2], the “pLa (−log [M]free)” value was 13.62 and the “log K´La” value came out at 12.67. Besides, in data set [3] (0.1 M), the “log K1 (protonation constant)” value was 10.17^e, the “log K2 (protonation constant)” value is 6.11^e, the “log K3 (protonation constant)” value was 2.68^e and the “log K4 (protonation constant)” value was 2.00^e. For the same molecule, in data set [3] (0.1 M), the “log K5 (protonation constant)” value is listed as 1.5^e. Also, in data set [4] (0.1 M), the “log KLaHL” value is given as 2.24 ^ e and the “log KLaL (La^3+ stability constant)” value is 15.46 ^ e.

What is called Kd is the free concentration of one partner at which half of the binding sites on the other are occupied at equilibrium, for simple one-to-one binding. A high value points to weaker binding.
